The target in test [1] is Cyclin-dependent kinase 5 (Homo sapiens) (UniProt Q00535). Briefly: Binding affinity to wild-type human full length CDK5 (M1 to P292 residues) expressed in bacterial expression system assessed as residual binding level at 1 uM by Kinomescan method relative to control.
Test [2] deals with Mitogen-activated protein kinase 6 (Homo sapiens) (UniProt Q16659). Briefly: Binding affinity to wild-type human partial length ERK3 (M1 to P413 residues) expressed in bacterial expression system assessed as residual binding level at 1 uM by Kinomescan method relative to control.
Test [3] has as its target Rho-associated protein kinase 2 (Homo sapiens) (UniProt O75116). Description: Binding affinity to wild-type human partial length ROCK2 (M1 to T431 residues) expressed in mammalian expression system assessed as residual binding level at 1 uM by Kinomescan method relative to control.
For test [4], the system named is Phosphatidylinositol 4,5-bisphosphate 3-kinase catalytic subunit alpha isoform (Homo sapiens), P42336 [Q546K]. Description: Binding affinity to human partial length PIK3CA Q546K mutant (R108 to N1068 residues) expressed in mammalian expression system assessed as residual binding level at 1 uM by Kinomescan method relative to control.
Test [5] deals with Mitogen-activated protein kinase kinase kinase 19 (Homo sapiens) (UniProt Q56UN5). Description: Binding affinity to wild-type human partial length YSK4 (T1019 to H1328 residues) expressed in mammalian expression system assessed as residual binding level at 1 uM by Kinomescan method relative to control.
The target of test [6] is Serine/threonine-protein kinase ULK2 (Homo sapiens) (UniProt Q8IYT8). Briefly: Binding affinity to wild-type human partial length ULK2 (M1 to S301 residues) expressed in mammalian expression system assessed as residual binding level at 1 uM by Kinomescan method relative to control.
Test [7] has as its target Activin receptor type-2B (Homo sapiens) (UniProt Q13705). Description: Binding affinity to wild-type human ACVR2B (H169 to D504 residues) expressed in bacterial expression system assessed as residual binding level at 1 uM by Kinomescan method relative to control.
Test [8] has as its target Ephrin type-A receptor 7 (Homo sapiens) (UniProt Q15375). Briefly: Binding affinity to wild-type human partial length EPHA7 (Y608 to S912 residues) expressed in bacterial expression system assessed as residual binding level at 1 uM by Kinomescan method relative to control.
Test [9] concerns the target Fibroblast growth factor receptor 2 (Homo sapiens) (UniProt P21802). Briefly: Binding affinity to wild-type human partial length FGFR2 (D457 to E769 residues) expressed in bacterial expression system assessed as residual binding level at 1 uM by Kinomescan method relative to control.
Test [10] deals with BDNF/NT-3 growth factors receptor (Homo sapiens) (UniProt Q16620). Briefly: Binding affinity to wild-type human partial length TRKB (Q547 to G838 residues) expressed in mammalian expression system assessed as residual binding level at 1 uM by Kinomescan method relative to control.
The target of test [11] is Serine/threonine-protein kinase 33 (Homo sapiens) (UniProt Q9BYT3). Description: Binding affinity to wild-type human full length STK33 (M1 to L514 residues) expressed in bacterial expression system assessed as residual binding level at 1 uM by Kinomescan method relative to control.
The subject of test [12] is Phosphatidylinositol 4,5-bisphosphate 3-kinase catalytic subunit alpha isoform (Homo sapiens), P42336 [H1047Y]. Briefly: Binding affinity to human partial length PIK3CA H1047Y mutant (R108 to N1068 residues) expressed in mammalian expression system assessed as residual binding level at 1 uM by Kinomescan method relative to control.
Test [13] has as its target RAC-beta serine/threonine-protein kinase (Homo sapiens) (UniProt P31751). Briefly: Binding affinity to wild-type human partial length AKT2 expressed in bacterial expression system assessed as residual binding level at 1 uM by Kinomescan method relative to control.
Test [14] concerns Hepatocyte growth factor receptor (Homo sapiens), P08581 [Y1235D]. Briefly: Binding affinity to human partial length MET Y1235D mutant (D1010 to S1367 residues) expressed in bacterial expression system assessed as residual binding level at 1 uM by Kinomescan method relative to control. In outline:
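Kinome-wide selectivity panel run by the KINOMEscan method, with the test compound at a single concentration of 1 μM. Wild-type and mutant kinases were profiled in the same screen.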

For test [15], the target named is LIM domain kinase 2 (Homo sapiens) (UniProt P53671). Briefly: Binding affinity to wild-type human full length LIMK2 (M1 to P638 residues) expressed in bacterial expression system assessed as residual binding level at 1 uM by Kinomescan method relative to control. In outline:
(§1)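 Single-point kinome-wide KINOMEscan binding panel, test compound at 1 μM, run by the provider's standard protocol.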

For test [16], the target named is Megakaryocyte-associated tyrosine-protein kinase (Homo sapiens) (UniProt P42679). Description: Binding affinity to wild-type human full length CTK (M43 to P508 residues) expressed in mammalian expression system assessed as residual binding level at 1 uM by Kinomescan method relative to control.
In test [17] the target is Tyrosine-protein kinase receptor UFO (Homo sapiens) (UniProt P30530). Description: Binding affinity to wild-type human partial length AXL (R497 to Y821 residues) expressed in bacterial expression system assessed as residual binding level at 1 uM by Kinomescan method relative to control.
Test [18] has as its target Phosphorylase b kinase gamma catalytic chain, liver/testis isoform (Homo sapiens) (UniProt P15735). Briefly: Binding affinity to wild-type human partial length PHKG2 (M1 to W300 residues) expressed in bacterial expression system assessed as residual binding level at 1 uM by Kinomescan method relative to control.
The target of test [19] is Serine/threonine-protein kinase 16 (Homo sapiens) (UniProt O75716). Description: Binding affinity to wild-type human partial length STK16 (G11 to I305 residues) expressed in bacterial expression system assessed as residual binding level at 1 uM by Kinomescan method relative to control.
Test [20] has as its target Calcium/calmodulin-dependent protein kinase type 1B (Homo sapiens) (UniProt Q6P2M8). Briefly: Binding affinity to wild-type human partial length CAMK1B (W9 to A311 residues) expressed in mammalian expression system assessed as residual binding level at 1 uM by Kinomescan method relative to control.
The target in test [21] is Beta-adrenergic receptor kinase 1 (Homo sapiens) (UniProt P25098). Description: Binding affinity to wild-type human full length GRK2 (M1 to L689 residues) expressed in mammalian expression system assessed as residual binding level at 1 uM by Kinomescan method relative to control. In outline: as §1
Test [22] deals with Tyrosine-protein kinase JAK1 (Homo sapiens) (UniProt P23458). Briefly: Binding affinity to wild-type human partial length JAK1 JH1 catalytic domain (V856 to K1154 residues) expressed in bacterial expression system assessed as residual binding level at 1 uM by Kinomescan method relative to control.
The target of test [23] is 3-phosphoinositide-dependent protein kinase 1 (Homo sapiens) (UniProt O15530). Briefly: Binding affinity to wild-type human full length PDPK1 (M1 to Q556 residues) expressed in bacterial expression system assessed as residual binding level at 1 uM by Kinomescan method relative to control. In outline: as §1
Test [24] deals with Homeodomain-interacting protein kinase 1 (Homo sapiens) (UniProt Q86Z02). Description: Binding affinity to wild-type human partial length HIPK1 (M146 to I555 residues) expressed in mammalian expression system assessed as residual binding level at 1 uM by Kinomescan method relative to control.

Sequence of 3-phosphoinositide-dependent protein kinase 1 (Homo sapiens) (O15530 whole entry, the tested form may be a part): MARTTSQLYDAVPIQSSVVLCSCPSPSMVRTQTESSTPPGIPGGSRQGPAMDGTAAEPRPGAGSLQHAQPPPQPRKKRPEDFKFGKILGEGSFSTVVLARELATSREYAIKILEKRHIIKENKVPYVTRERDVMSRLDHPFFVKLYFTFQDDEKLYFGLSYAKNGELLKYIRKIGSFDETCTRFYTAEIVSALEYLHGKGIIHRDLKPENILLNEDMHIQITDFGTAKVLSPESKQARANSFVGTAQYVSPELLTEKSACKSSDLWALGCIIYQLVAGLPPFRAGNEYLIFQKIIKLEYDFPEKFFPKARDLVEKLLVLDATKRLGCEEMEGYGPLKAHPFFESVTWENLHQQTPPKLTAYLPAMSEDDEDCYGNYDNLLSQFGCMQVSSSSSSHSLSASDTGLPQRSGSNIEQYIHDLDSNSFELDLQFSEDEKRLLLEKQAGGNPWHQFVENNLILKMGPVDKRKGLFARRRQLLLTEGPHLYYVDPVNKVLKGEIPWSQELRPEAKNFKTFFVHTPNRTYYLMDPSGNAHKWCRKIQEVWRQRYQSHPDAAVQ
Sequence of Mitogen-activated protein kinase kinase kinase 19 (Homo sapiens) (Q56UN5 whole entry, the tested form may be a part): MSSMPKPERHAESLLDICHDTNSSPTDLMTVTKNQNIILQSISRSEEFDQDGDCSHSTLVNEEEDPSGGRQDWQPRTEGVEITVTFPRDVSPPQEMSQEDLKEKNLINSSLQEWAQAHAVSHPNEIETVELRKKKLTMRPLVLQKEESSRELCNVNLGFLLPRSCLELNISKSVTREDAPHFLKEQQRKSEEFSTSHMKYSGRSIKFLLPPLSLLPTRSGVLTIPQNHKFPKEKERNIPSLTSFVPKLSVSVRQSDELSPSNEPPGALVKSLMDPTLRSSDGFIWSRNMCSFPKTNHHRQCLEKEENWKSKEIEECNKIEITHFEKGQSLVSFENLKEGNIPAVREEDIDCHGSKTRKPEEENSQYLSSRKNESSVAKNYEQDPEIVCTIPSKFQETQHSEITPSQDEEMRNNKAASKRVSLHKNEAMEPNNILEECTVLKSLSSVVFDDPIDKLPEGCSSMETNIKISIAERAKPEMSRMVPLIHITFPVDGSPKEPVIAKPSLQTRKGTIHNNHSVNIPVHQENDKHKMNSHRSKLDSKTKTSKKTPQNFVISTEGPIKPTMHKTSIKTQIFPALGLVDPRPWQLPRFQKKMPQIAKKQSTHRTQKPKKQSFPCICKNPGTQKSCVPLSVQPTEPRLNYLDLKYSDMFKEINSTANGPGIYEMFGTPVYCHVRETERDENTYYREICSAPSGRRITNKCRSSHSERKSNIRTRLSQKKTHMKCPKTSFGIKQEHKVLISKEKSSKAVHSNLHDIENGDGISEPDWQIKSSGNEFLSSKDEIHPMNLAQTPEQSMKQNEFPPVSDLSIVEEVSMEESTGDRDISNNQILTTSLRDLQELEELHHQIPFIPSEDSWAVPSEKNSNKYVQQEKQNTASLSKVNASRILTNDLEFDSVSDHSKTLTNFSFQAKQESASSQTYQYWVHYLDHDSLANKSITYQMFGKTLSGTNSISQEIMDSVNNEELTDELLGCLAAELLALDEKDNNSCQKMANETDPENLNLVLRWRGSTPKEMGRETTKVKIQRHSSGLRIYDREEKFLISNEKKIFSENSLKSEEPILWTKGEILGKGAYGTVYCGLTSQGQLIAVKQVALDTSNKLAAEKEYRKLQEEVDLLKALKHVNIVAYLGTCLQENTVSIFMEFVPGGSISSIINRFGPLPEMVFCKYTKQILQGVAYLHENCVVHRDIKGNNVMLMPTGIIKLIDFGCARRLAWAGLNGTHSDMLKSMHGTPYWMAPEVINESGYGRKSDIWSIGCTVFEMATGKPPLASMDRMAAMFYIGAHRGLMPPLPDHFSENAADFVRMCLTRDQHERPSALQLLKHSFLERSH
Sequence of Cyclin-dependent kinase 5 (Homo sapiens) (Q00535 whole entry, looked up, the tested form may be a part): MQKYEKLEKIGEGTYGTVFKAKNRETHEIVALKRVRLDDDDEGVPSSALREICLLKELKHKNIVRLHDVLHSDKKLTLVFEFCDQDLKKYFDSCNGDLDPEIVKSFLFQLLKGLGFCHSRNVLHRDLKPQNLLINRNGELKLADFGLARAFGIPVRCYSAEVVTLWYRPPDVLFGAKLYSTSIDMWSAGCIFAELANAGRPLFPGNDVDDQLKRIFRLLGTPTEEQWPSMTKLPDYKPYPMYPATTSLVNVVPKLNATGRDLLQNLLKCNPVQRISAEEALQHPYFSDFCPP
Sequence of Serine/threonine-protein kinase 16 (Homo sapiens) (O75716 whole entry, the tested form may be a part): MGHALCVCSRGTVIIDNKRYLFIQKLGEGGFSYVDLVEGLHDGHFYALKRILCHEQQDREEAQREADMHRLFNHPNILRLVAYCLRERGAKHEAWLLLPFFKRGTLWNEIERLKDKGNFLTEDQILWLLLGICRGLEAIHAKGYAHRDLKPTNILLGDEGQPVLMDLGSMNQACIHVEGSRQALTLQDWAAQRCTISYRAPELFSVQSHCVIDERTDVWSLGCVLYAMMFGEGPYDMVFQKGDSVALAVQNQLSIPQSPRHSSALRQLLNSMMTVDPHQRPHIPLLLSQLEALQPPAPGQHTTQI
Sequence of Megakaryocyte-associated tyrosine-protein kinase (Homo sapiens) (P42679 whole entry, the tested form may be a part): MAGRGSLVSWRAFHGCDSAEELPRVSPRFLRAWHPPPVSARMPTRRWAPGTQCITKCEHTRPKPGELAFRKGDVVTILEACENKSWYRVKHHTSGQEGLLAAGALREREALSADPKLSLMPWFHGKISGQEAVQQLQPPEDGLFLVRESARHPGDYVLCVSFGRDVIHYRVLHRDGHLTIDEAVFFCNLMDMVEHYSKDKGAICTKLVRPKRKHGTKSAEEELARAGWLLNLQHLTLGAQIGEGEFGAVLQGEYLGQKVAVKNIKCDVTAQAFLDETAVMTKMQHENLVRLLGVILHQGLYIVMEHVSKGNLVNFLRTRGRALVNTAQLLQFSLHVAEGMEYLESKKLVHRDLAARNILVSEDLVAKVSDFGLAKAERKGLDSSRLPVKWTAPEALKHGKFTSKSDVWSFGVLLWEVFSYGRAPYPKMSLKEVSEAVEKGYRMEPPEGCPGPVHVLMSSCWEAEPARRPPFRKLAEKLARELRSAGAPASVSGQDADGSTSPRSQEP
Sequence of Activin receptor type-2B (Homo sapiens) (Q13705 whole entry, the tested form may be a part): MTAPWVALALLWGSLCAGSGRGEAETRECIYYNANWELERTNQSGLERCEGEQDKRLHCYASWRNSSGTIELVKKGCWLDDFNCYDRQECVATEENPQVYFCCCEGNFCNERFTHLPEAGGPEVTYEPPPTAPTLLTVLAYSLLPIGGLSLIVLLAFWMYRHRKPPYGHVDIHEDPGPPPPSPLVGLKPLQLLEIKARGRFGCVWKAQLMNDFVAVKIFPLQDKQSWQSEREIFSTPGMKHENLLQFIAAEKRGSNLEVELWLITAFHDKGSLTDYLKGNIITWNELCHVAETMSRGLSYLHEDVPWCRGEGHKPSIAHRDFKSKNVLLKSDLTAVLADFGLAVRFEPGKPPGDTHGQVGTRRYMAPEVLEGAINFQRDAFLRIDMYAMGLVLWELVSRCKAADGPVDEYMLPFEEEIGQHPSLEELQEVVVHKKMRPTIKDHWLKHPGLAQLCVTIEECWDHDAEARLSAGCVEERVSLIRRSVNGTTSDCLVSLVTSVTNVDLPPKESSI
Sequence of Rho-associated protein kinase 2 (Homo sapiens) (O75116 whole entry, looked up, the tested form may be a part, canonical isoform): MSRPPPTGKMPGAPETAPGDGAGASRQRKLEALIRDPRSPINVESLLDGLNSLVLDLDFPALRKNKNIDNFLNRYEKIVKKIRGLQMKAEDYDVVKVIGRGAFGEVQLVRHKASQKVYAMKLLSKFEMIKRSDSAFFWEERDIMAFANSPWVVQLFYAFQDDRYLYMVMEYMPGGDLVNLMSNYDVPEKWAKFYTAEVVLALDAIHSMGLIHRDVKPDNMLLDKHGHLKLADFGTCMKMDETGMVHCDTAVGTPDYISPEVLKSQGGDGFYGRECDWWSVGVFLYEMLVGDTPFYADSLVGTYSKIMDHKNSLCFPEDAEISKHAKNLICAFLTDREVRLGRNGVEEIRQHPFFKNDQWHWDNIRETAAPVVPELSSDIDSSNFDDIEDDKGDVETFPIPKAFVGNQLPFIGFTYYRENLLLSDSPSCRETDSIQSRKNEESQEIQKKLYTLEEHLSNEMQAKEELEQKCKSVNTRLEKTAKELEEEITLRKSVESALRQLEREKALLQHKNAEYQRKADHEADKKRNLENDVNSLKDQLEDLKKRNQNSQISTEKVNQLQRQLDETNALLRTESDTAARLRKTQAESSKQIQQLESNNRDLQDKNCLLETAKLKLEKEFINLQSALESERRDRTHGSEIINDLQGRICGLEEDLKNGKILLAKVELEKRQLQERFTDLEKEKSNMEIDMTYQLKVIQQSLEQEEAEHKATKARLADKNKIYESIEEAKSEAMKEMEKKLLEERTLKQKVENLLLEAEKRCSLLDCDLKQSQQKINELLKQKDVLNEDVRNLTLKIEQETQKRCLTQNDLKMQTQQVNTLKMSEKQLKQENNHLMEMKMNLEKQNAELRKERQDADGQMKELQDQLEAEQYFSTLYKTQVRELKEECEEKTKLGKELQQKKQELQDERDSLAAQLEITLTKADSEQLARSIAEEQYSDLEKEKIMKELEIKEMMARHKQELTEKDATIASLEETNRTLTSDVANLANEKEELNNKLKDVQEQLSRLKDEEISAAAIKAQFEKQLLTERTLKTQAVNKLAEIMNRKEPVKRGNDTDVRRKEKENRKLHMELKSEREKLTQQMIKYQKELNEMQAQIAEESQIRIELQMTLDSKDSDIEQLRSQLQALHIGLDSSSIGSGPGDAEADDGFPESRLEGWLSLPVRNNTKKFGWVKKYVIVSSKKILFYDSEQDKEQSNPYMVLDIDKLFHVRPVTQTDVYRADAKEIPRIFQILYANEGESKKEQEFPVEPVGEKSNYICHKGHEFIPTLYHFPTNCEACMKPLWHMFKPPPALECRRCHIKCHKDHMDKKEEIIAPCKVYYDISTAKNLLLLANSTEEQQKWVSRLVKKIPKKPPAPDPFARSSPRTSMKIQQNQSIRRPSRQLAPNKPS

For `C=CC(=O)Nc1cc(Nc2ncc(Cl)c(Nc3ccccc3S(=O)(=O)C(C)C)n2)c(OC)cc1N(C)CCN(C)C`, the Activity in [1] was 85%; in [2], 94%; in test [3], 96%; in test [4], 83%; in [5] it was 14%; in test [6], 4.3%. Also, the Activity in test [7] amounted to 96%; in [8], 68%; in test [9], 15%; in test [10] it was 30%; in [11], 2%; in test [12], 100%. Further, the Activity in [13] was found to be 94%; in [14], 62%; in [15], 73%; in test [16], 98%; in test [17], 10%; in [18], 10%. The Activity in [19] stood at 64%; in test [20], 15%; in test [21], 100%; in test [22], 78%; in test [23], 94%; in test [24], 57%.

These data come from ChEMBL document CHEMBL4382192, “Discovery of a potent dual ALK and EGFR T790M inhibitor” (Eur J Med Chem, 2017).
